Measurements published in ChEMBL document CHEMBL4196130, “3-(2-Carboxyethyl)indole-2-carboxylic Acid Derivatives: Structural Requirements and Properties of Potent Agonists of the Orphan G Protein-Coupled Receptor GPR17” (J Med Chem, 2018).
Activity calls are given as the source filed them. The rule behind the calls is not given here.

Columns and labels:
[1] = molecular target: T1, Uracil nucleotide/cysteinyl leukotriene receptor (Homo sapiens, UniProt Q13304); assay: Agonist activity at human GPR17 expressed in human 1321N1 cells assessed as induction of calcium mobilization after 1 hr by Oregon Green BAPTA-1/AM dye-based fluorescence assay; type: functional, cell-based
T1 sequence (Q13304 whole entry): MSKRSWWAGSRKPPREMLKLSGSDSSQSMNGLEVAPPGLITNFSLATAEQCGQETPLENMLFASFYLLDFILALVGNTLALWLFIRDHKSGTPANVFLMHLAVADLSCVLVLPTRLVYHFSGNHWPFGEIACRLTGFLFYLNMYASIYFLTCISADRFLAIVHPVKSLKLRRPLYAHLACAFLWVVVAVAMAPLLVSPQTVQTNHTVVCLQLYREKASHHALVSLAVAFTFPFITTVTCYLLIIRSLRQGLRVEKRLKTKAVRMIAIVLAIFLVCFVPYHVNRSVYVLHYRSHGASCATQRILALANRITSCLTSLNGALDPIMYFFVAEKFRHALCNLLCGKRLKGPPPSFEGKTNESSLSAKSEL
In short: (§1)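 Stably transfected 1321N1 astrocytoma cells were trypsin/EDTA-harvested, held 45 min at 37°C, then loaded 1 h at 25°C in KRH buffer pH 7.4 with 3 µM Oregon Green BAPTA-1/AM and 1% Pluronic F127, washed, and plated at ~16,000 cells/well. Fluorescence was read at 520 nm for 30 s after compound injection. Efficacy was expressed relative to the maximum given by 10 µM MDL 29,951. EC50 came from concentration-response curves, run for compounds exceeding 50% stimulation at 10 µM. At least three independent experiments, each in duplicate.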

[2] = molecular target: T1, Uracil nucleotide/cysteinyl leukotriene receptor; assay: Agonist activity at human GPR17 expressed in human 1321N1 cells assessed as induction of calcium mobilization after 1 hr by Oregon Green BAPTA-1/AM dye-based fluorescence assay relative to MDL 29,951; type: functional, cell-based; in short: as §1
[3] = molecular target: T1, Uracil nucleotide/cysteinyl leukotriene receptor; assay: Agonist activity at human GPR17 expressed in human 1321N1 cells assessed as induction of calcium mobilization at >30 uM after 1 hr by Oregon Green BAPTA-1/AM dye-based fluorescence assay relative to control; type: functional, cell-based
[4] = molecular target: T1, Uracil nucleotide/cysteinyl leukotriene receptor; assay: Antagonist activity at human GPR17 expressed in human 1321N1 cells assessed as inhibition of MDL 29,951-induced calcium mobilization after 1 hr by Oregon Green BAPTA-1/AM dye-based fluorescence assay; type: functional, cell-based
In short: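 Oregon Green BAPTA-1/AM calcium assay in hGPR17-1321N1 cells (1 h dye loading at 25°C in KRH buffer pH 7.4). Full inhibition curves were run for potent antagonists. Fluorescence was read at 520 nm.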

[5] = molecular target: T1, Uracil nucleotide/cysteinyl leukotriene receptor; assay: Antagonist activity at human GPR17 expressed in human 1321N1 cells assessed as inhibition of MDL 29,951-induced calcium mobilization at 30 uM after 1 hr by Oregon Green BAPTA-1/AM dye-based fluorescence assay relative to control
[6] = molecular target: T1, Uracil nucleotide/cysteinyl leukotriene receptor; assay: Agonist activity at human GPR17 expressed in human 1321N1 cells assessed as induction of calcium mobilization at >100 uM after 1 hr by Oregon Green BAPTA-1/AM dye-based fluorescence assay relative to control; type: functional, cell-based
[7] = Selectivity ratio of EC50 for mouse GPR17 expressed in HEK293 cells to EC50 for human GPR17 expressed in human 1321N1 cells; type: cell-based
[8] = molecular target: Uracil nucleotide/cysteinyl leukotriene receptor (Mus musculus, UniProt Q6NS65); assay: Agonist activity at mouse GPR17 expressed in HEK293 cells assessed as induction of intracellular calcium mobilization by calcium 5-dye based assay; type: functional, cell-based
Uracil nucleotide/cysteinyl leukotriene receptor (Mus musculus, UniProt Q6NS65), sequence (Q6NS65 whole entry): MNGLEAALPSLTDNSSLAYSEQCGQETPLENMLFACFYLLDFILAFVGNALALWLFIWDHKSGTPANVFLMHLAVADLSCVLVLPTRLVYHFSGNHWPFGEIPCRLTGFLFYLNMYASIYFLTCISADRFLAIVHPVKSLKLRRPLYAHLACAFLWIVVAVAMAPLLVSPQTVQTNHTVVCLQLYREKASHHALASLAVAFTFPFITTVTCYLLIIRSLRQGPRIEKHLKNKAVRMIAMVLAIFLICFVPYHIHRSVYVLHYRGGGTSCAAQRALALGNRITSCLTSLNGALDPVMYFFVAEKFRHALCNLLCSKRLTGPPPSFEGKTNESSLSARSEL
In short: (§2)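 HEK293 cells expressing rat or mouse GPR17 were seeded at 60,000 cells/well on poly-D-lysine plates and loaded 40 min with Calcium 5 indicator dye. Calcium signals were read on a plate reader. EC50 was obtained by nonlinear regression of concentration-response data. Means ± SEM from 3 independent experiments.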

[9] = molecular target: P2Y purinoceptor 6 (Homo sapiens) (UniProt Q15077); assay: Agonist activity at human P2Y6 receptor transfected in human 1321N1 cells assessed as induction of calcium mobilization after 30 mins in presence of UDP by fluo-4 dye based assay; type: functional, cell-based
P2Y purinoceptor 6 (Homo sapiens), sequence (Q15077 whole entry): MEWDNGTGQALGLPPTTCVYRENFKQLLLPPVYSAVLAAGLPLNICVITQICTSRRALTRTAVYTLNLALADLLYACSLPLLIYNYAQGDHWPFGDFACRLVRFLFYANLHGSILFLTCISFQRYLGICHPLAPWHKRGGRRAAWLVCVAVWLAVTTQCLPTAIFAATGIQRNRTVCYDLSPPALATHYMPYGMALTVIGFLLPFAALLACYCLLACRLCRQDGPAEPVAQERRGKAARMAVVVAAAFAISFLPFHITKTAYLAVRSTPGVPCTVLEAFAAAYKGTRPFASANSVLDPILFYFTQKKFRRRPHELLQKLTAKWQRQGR
In short: (§3)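 Calcium mobilization was measured in 1321N1 astrocytoma cells stably transfected with human P2Y1, P2Y2, P2Y4 or P2Y6 receptors, read on a Flexstation III microplate reader.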

[10] = Selectivity ratio of EC50 for rat GPR17 expressed in HEK293 cells to EC50 for human GPR17 expressed in human 1321N1 cells; type: cell-based
[11] = molecular target: P2Y purinoceptor 4 (Homo sapiens) (UniProt P51582); assay: Agonist activity at human P2Y4 receptor transfected in human 1321N1 cells assessed as induction of calcium mobilization after 30 mins in presence of UTP by fluo-4 dye based assay; type: functional, cell-based; in short: as §3
P2Y purinoceptor 4 (Homo sapiens), sequence (P51582 whole entry): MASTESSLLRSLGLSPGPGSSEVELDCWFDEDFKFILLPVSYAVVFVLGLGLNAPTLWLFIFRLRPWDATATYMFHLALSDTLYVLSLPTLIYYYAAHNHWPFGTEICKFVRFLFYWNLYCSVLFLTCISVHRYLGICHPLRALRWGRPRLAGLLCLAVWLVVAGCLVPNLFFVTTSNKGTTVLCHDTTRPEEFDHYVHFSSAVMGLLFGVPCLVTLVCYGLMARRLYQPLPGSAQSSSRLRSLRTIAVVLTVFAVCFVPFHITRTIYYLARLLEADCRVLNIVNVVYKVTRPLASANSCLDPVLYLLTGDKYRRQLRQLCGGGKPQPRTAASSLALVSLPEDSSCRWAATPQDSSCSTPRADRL

[12] = molecular target: P2Y purinoceptor 12 (Homo sapiens) (UniProt Q9H244); assay: Agonist activity at human P2Y12 receptor transfected in CHO cells assessed as induction of beta-arrestin translocation; type: functional, cell-based
P2Y purinoceptor 12 (Homo sapiens), sequence (Q9H244 whole entry): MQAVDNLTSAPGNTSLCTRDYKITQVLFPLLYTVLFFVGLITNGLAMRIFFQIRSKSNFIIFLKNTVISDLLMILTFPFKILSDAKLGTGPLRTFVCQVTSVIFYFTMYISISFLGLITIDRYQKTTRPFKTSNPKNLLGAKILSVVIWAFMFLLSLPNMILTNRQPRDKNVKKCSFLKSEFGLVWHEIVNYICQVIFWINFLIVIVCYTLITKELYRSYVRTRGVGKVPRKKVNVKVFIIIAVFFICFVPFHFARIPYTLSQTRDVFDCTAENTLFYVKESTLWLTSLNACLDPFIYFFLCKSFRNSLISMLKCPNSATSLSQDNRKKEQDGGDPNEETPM
In short: (§4)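 β-Arrestin translocation assays were run in CHO cells stably transfected with human P2Y12 or P2Y14 receptors.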

[13] = molecular target: P2Y purinoceptor 2 (Homo sapiens, UniProt P41231); assay: Agonist activity at human P2Y2 receptor transfected in human 1321N1 cells assessed as induction of calcium mobilization after 30 mins in presence of UTP by fluo-4 dye based assay; type: functional, cell-based; in short: as §3
P2Y purinoceptor 2, sequence (P41231 whole entry): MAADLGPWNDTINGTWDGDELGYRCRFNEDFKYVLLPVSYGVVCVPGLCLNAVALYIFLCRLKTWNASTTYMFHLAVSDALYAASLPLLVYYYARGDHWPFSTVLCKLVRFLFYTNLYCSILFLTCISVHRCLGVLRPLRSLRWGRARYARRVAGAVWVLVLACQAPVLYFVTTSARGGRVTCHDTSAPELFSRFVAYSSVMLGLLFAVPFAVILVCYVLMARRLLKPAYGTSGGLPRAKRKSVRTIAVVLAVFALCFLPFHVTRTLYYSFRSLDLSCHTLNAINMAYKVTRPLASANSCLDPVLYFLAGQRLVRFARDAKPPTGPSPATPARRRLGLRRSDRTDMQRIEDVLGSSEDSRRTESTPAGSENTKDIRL

[14] = molecular target: Uracil nucleotide/cysteinyl leukotriene receptor (Rattus norvegicus, UniProt Q09QM4); assay: Agonist activity at rat GPR17 expressed in HEK293 cells assessed as induction of intracellular calcium mobilization by calcium 5-dye based assay; type: functional, cell-based; in short: as §2
Uracil nucleotide/cysteinyl leukotriene receptor (Rattus norvegicus, UniProt Q09QM4), sequence (Q09QM4 whole entry): as the sequence (Q6NS65 whole entry) above, with N2D, A6T, S15A, A270S counted along it

[15] = molecular target: T2, P2Y purinoceptor 14 (Homo sapiens) (UniProt Q15391); assay: Agonist activity at human P2Y14 receptor transfected in CHO cells assessed as induction of beta-arrestin translocation; type: functional, cell-based; in short: as §4
T2 sequence (whole entry): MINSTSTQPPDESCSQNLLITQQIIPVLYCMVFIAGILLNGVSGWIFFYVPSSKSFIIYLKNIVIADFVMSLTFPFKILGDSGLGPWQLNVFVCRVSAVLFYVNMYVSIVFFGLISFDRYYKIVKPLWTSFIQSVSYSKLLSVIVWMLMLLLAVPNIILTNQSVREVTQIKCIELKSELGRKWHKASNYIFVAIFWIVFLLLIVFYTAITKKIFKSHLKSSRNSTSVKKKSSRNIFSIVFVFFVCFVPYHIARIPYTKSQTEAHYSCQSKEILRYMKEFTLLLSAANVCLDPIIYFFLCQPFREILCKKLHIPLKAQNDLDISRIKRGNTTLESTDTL

[16] = molecular target: P2Y purinoceptor 1 (Homo sapiens) (UniProt P47900); assay: Agonist activity at human P2Y1 receptor transfected in human 1321N1 cells assessed as induction of calcium mobilization after 30 mins in presence of ADP by fluo-4 dye based assay; type: functional, cell-based; in short: as §3
P2Y purinoceptor 1 (Homo sapiens), sequence (P47900 whole entry): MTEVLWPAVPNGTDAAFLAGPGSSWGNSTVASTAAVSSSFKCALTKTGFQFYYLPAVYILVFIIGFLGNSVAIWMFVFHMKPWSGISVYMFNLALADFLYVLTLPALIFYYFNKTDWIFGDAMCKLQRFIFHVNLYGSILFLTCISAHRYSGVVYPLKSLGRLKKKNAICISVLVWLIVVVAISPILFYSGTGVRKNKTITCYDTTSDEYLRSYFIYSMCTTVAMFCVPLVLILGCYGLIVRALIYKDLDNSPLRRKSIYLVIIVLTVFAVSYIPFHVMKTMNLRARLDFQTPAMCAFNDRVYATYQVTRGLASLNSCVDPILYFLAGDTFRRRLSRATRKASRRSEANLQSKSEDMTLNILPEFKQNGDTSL

[17] = molecular target: T1, Uracil nucleotide/cysteinyl leukotriene receptor; assay: Displacement of [3H]PSB-12150 from human GPR17 expressed in CHO cell membranes after 60 mins by liquid scintillation counting
In short: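 Membranes from CHO cells stably expressing human GPR17 were incubated 60 min at 25°C with 25 nM [3H]PSB-12150 (17 Ci/mmol), 10 mM MgCl2 and increasing test compound concentrations. Bound radioligand was separated by GF/B filtration and counted by liquid scintillation. Nonspecific binding was defined with 100 µM unlabeled PSB-12150. Ki came from the Cheng-Prusoff equation with KD 1190 nM. Three independent experiments in duplicate.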

SMILES	EC50 [1] [µM]	Emax [2] [%]	Activity [3] [%]	further results
O=C(O)CCc1c(C(=O)O)[nH]c2cc(-c3cccs3)ccc12	9.55	87	–	–
CN(C)CCc1c[nH]c2ccc(Cn3cncn3)cc12 [RIZATRIPTAN]	–	–	0	IC50 [4]: > 30 µM; inhibition [5]: 27%
O=C(O)CCc1c(C(=O)O)[nH]c2c(Cl)ccc(Cl)c12	> 30	–	1	–
O=C(O)CCCc1c(C(=O)O)[nH]c2cc(Cl)cc(Cl)c12	> 30	–	1	–
O=C(O)CCc1c(C(=O)O)[nH]c2c1ccc1ccccc12	> 30	–	0	–
O=C(O)CCc1c(C(=O)O)[nH]c2c(F)c(-c3cccs3)ccc12	> 100	–	–	Activity [6]: 21%
O=C(O)CCc1c(C(=O)O)[nH]c2cc(Cl)ccc12	–	84	–	–
O=C(O)CCc1c(C(=O)O)[nH]c2cc(F)ccc12	≥ 10	–	–	–
O=C(O)CCc1c(C(=O)O)[nH]c2c(F)c(Cl)ccc12	7.9	87	–	–
Cn1c(C(=O)O)c(CCC(=O)O)c2c(Cl)cc(Cl)cc21	> 30	–	16	–
O=C(O)CCc1c(C(=O)O)[nH]c2cc(Cl)cc(Cl)c12	–	–	–	Ratio EC50 [7]: 2 to 6; EC50 [8]: 1.11 µM; Activity [9]: inactive; Ratio EC50 [10]: 2 to 6; Activity [11]: inactive; Activity [12]: inactive; Activity [13]: inactive; EC50 [14]: 0.705 µM; Activity [15]: inactive; Activity [16]: inactive; Ki [17]: 2.45 µM
O=C(O)/C=C/c1c(C(=O)O)[nH]c2cc(Cl)cc(Cl)c12	> 30	–	22	–
COc1cccc2[nH]c(C(=O)O)c(CCC(=O)O)c12	> 100	–	–	Activity [6]: 4%
O=C(O)CCc1c(C(=O)O)[nH]c2cc(F)cc(F)c12	–	72	–	–
COc1ccc2c(c1)c(CC(=O)O)c(C)n2C(=O)c1ccc(Cl)cc1 [INDOMETHACIN]	–	–	0	IC50 [4]: 28.8 µM
CCCCCOc1cc(Cl)cc2[nH]c(C(=O)O)c(CCC(=O)O)c12	≥ 10	–	–	–
N[C@@H](Cc1c[nH]c2ccccc12)C(=O)O [TRYPTOPHAN]	–	–	0	IC50 [4]: > 30 µM; inhibition [5]: 1%

Continued, in another order:

EC50 [1] [µM]	Emax [2] [%]	Activity [3] [%]	SMILES	further results
1.68	41	–	O=C(O)CCc1c[nH]c2cc(Cl)cc(Cl)c12	–
3.01	65	–	O=C(O)CCc1c(C(=O)O)[nH]c2c(F)c(-c3ccccc3)ccc12	–
4.09	84	–	O=C(O)CCc1c(C(=O)O)[nH]c2cc(-c3ccccc3)cc(-c3ccccc3)c12	–
1.47	92	–	O=C(O)CCc1c(C(=O)O)[nH]c2cc(F)cc(I)c12	–
3.68	101	–	O=C(O)CCc1c(C(=O)O)[nH]c2cc(Cl)cc(-c3ccc(F)cc3)c12	–
4.13	74	–	O=C(O)CCc1c(C(=O)O)[nH]c2cc(-c3ccco3)ccc12	–
0.0279	102	–	O=C(O)CCc1c(C(=O)O)[nH]c2cc(Br)cc(F)c12	Activity [9]: inactive; Activity [11]: inactive; Activity [12]: inactive; Activity [13]: inactive; Activity [15]: inactive; Activity [16]: inactive
5.44	–	–	O=C(O)CCc1c(C(=O)O)n(CCC(=O)O)c2cc(Cl)cc(Cl)c12	–
